# Key:
# [1] = Distribution coefficient, log D in octanol and phosphate buffer saline at pH 7.4; format: physicochemical; settings: octanol/phosphate buffered saline
# Outline: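 A 10 mM DMSO stock was added to a 1:1 octanol/PBS pH 7.4 mixture. Measured in duplicate.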
# [2] = Antitumor activity aganist Brown Norwegian rat bearing BN472 tumor assessed as reduction of tumor size at 0.1 mg/kg, ip administered once daily after 4 days of tumor transplantation for 17 to 18 days relative to control; format: functional; set-up: scale not given: the % may be the effect or the level left; settings: route intraperitoneal
# Outline: (§1)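 Rats bearing orthotopic BN472 breast tumours (grown three days) were dosed i.p. daily from day 4 for 17–18 days at 0.1 or 1 mg/kg. Vehicle-only i.p. controls were included. Tumour size and tumour weight were measured at the end of the treatment period and compared with controls.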
# [3] = Antitumor activity aganist Brown Norwegian rat bearing BN472 tumor assessed as reduction of tumor weight at 0.1 mg/kg, ip administered once daily after 4 days of tumor transplantation for 17 to 18 days relative to control; format: functional; set-up: scale not given: the % may be the effect or the level left; settings: route intraperitoneal; outline: as §1
# [4] = Apparent solubility in phosphate buffered saline at pH 7.4 after 2 hrs; format: ADME
# Outline: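 Compounds were serially diluted from 10 mM DMSO stock into PBS pH 7.4 (2% DMSO final), giving 1–200 µM final at eight concentrations, in duplicate. Incubation was 2 h at 37 °C. Solubility was taken as the onset of increased absorbance at 620 nm.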
# Rattus norvegicus [5] = experiment: Toxicity in Brown Norwegian rat bearing BN472 tumor assessed as increase in uterus weight at 0.1 mg/kg, ip administered once daily after 4 days of tumor transplantation for 17 to 18 days relative to control; format: organism-based; set-up: dose 0.1 mg/kg, route intraperitoneal; settings: in vivo
# Outline: (§2)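 Orthotopic BN472 breast tumour model in rats. Daily i.p. dosing at 0.1 or 1 mg/kg started on day 4 and ran 17–18 days, with vehicle-only i.p. controls. Side effects were assessed from body weight and the weights of several organs, compared with controls.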
# [6] = Antimetastatic activity against Brown Norwegian rat bearing BN472 tumor assessed as decrease in number of lung foci at 1 mg/kg, ip administered once daily after 4 days of tumor transplantation for 17 to 18 days relative to control; format: functional; set-up: scale not given: the % may be the effect or the level left; settings: route intraperitoneal
# Outline: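 BN472 breast tumours implanted orthotopically in rats and left to grow three days. From day 4, compounds were given i.p. daily for 17–18 days at 0.1 or 1 mg/kg. Controls received vehicle i.p. only. Lung foci were counted and axillary lymph nodes weighed at the end of treatment. Groups were compared with control at an unadjusted significance level of P 0.05.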
# Rattus norvegicus [7] = experiment: Toxicity in Brown Norwegian rat bearing BN472 tumor assessed as increase in lung weight at 0.1 mg/kg, ip administered once daily after 4 days of tumor transplantation for 17 to 18 days relative to control; format: organism-based; set-up: dose 0.1 mg/kg, route intraperitoneal; settings: in vivo; outline: as §2
# Prothrombin = Prothrombin (Mus musculus, UniProt P19221); experiment: Inhibition of mouse thrombin
# Rattus norvegicus [8] = experiment: Toxicity in Brown Norwegian rat bearing BN472 tumor assessed as decrease in adrenal weight at 0.1 mg/kg, ip administered once daily after 4 days of tumor transplantation for 17 to 18 days relative to control; format: organism-based; set-up: dose 0.1 mg/kg, route intraperitoneal; scale not given: the % may be the effect or the level left; settings: in vivo; outline: as §2
# [9] = Antimetastatic activity against Brown Norwegian rat bearing BN472 tumor assessed as reduction of interpectoral lymph node weight at 1 mg/kg, ip administered once daily after 4 days of tumor transplantation for 17 to 18 days relative to control; format: functional; set-up: scale not given: the % may be the effect or the level left; settings: route intraperitoneal
# [10] = Antitumor activity against Brown Norwegian rat bearing BN472 tumor assessed as reduction of tumor weight at 1 mg/kg, ip administered once daily after 4 days of tumor transplantation for 17 to 18 days relative to control; format: functional; set-up: scale not given: the % may be the effect or the level left; settings: route intraperitoneal; outline: as §1
structure (smiles),measurement,setting,value
COC(=O)NC(Cc1ccc(NC(=N)N)cc1)P(=O)(Oc1ccc(NC(C)=O)cc1)Oc1ccc(NC(C)=O)cc1 (stereo unspecified),logD,[1],-0.08
same,Activity,[2],10%
same,Activity,[3],15%
same,solubility at 2 h,[4],> 200 µM
same,Activity,Rattus norvegicus [5],16%
same,Activity,[6],70%
same,Activity,Rattus norvegicus [7],18%
same,IC50,Prothrombin,4.5 µM
same,Activity,Rattus norvegicus [8],5%
same,Activity,[9],6%
same,Activity,[10],17%

# Source: ChEMBL document CHEMBL1138351, “Small, potent, and selective diaryl phosphonate inhibitors for urokinase-type plasminogen activator with in vivo antimetastatic properties” (J Med Chem, 2007)
